Measured values reported in ChEMBL document CHEMBL4513216, “Probing the Open Global Health Chemical Diversity Library for Multistage-Active Starting Points for Next-Generation Antimalarials” (ACS Infect Dis, 2020).

Assay: Toxicity liver stage against HepG2, at 10uM
Format: cell-based
Design: test concentration 10 uM, cell line HepG2-A16-CD81EGFP
Settings: human, HepG2-A16-CD81EGFP cells; read-out: INHIBITION
Method in brief: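 Uninfected HepG2-A16-CD81EGFP cells, 3 × 10^3 per well, 1536-well, plated on prespotted compound at 10 μM final, parasite-free screening media added to match infected plates; puromycin 10 μM positive, DMSO 0.5% negative; run in parallel with 48 h PbLuc assay at 37 °C, 5% CO2; viability by CellTiter-Glo luminescence, normalized to controls.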

SMILES	cytotoxicity at 10 µM [%]
CC(C)c1ccc(-n2ncc(C(=O)N(C)C3CCN(C)CC3)c2N)cc1	-6.57
COCCn1/c(=N\C(=O)CN(C)S(C)(=O)=O)sc2cc(C)ccc21	-11.7
O=C(Cc1ccc(Br)cc1)N1CC(S(=O)(=O)C2CCCCC2)C1	-1.13
CNC(=O)CN1C(=O)CCC12CCCN(Cc1ccccc1F)C2 (stereo not drawn)	4.76
Cc1cccc(CN2CC3C[C@]3(NC(=O)c3ccco3)C2)n1 (stereo partly drawn)	-142
O=C(c1cscn1)N1CCCC12CCCN(S(=O)(=O)c1ccccc1)C2 (stereo not drawn)	4.35
O=C(C1CCCC1)N1CCO[C@@H]2CNC[C@@H]21	8.34
CN1CCN(C(=O)c2cc3c(s2)CCN3C(=O)C2CC2)CC1	8.52
Cc1ccc(CC(=O)N2CCn3cc(Cn4cncn4)nc3C2)cc1	-138
Cc1c(C(=O)O)cnn1-c1ccc(-c2nc(C(C)(C)C)no2)cn1	7.19
O=C(c1cn(-c2ccccc2Cl)nn1)N1CCSCC1	8.24
COCc1ncn2c1CN(C(=O)C1CC=CC1)CC2	-5.09
Cn1cc(-c2cnc(N3CCOCC3)nc2)cc1C(=O)O	-14.6
COc1ccccc1N1CCN(C(=O)Cn2nc(C)c(Cl)c2C)CC1	0.808
O=C(Nc1cc(-c2cccnc2)no1)C1CCC1	2.82
CC1(Cc2ccc(Cl)cc2)Cc2cc(CCC(=O)O)ccc2O1 (stereo not drawn)	2.79
COCCN(C)C(=O)c1ccccc1-n1cc(CN(C)C)cn1	-29.5
Cc1nn(C)c(C)c1-c1cnc(C2CCCN(C)C2)cn1 (stereo not drawn)	-8.8
O=C(Cc1ccon1)N1CCc2cc(Br)sc2C1	1.69
CCc1nc(CSCc2csc(CS(C)(=O)=O)n2)cs1	-6.79
Cn1cc(CNC2CCCOc3c2ccc2ccccc32)cn1 (stereo not drawn)	5.7

SMILES	cytotoxicity at 10 µM [%]
OC1(CNc2ccc(Br)cn2)CCC1	6.59
CC1CCCCN1C(=O)COc1nc(C(C)(C)C)no1 (stereo not drawn)	-3.22
CN1CCOC(CNCC(=O)NCCc2ccc3c(c2)OCCO3)C1 (stereo not drawn)	-10.2
CC(C)CCN(c1cn[nH]c1)S(=O)(=O)c1cccc(C#N)c1	7.95
CC(C)c1noc(C(C)N2CCN(CCc3ccncc3)CC2)n1 (stereo not drawn)	2.16
CNS(=O)(=O)Cc1ccc(CNc2ccc(C#N)cn2)cc1	-6.87
O=C(c1cc(C2CC2)[nH]n1)N1CCCN(c2nccs2)CC1	6.37
O=C(c1c[nH]c(=O)c(Cl)c1)N1CCc2ccccc2C1	-11.1
O=C(NCC(O)COc1ccc(F)cc1)C1(c2ccc(F)cc2)CC1 (stereo not drawn)	2.71
COc1ccnc(NC(=O)c2cscc2C)c1	-16
O=C(NCCc1nnc2n1CCC2)c1ccccc1OC1CCCC1	-2.27
Cc1ccc(C(=O)NC(CN2CCCC2)c2ccccc2)c(=O)[nH]1 (stereo not drawn)	-2.32
Cc1ccc(NC(=O)CN2CCC(OCC3CCCO3)CC2)c(C)c1 (stereo not drawn)	-1.7
O=C(Cn1cc(C2CC2)nn1)NC(c1ccc(Cl)cc1)C1CC1 (stereo not drawn)	2.16
O=C(CN1CCS(=O)(=O)CC1)NCc1ccccc1F	6.32
Cc1ccc(C)c(OCC(O)Cn2ncc3cnn(C)c(=O)c32)c1 (stereo not drawn)	4.45
CC(C)(NC(=O)c1ccc(-c2ccccc2F)s1)C(N)=O	12.7
Cc1cccc(C)c1OCC(=O)NC(C)c1nnc2n1CCC2 (stereo not drawn)	-3.09
Cc1ccc(S(C)(=O)=O)cc1C(=O)NS(=O)(=O)c1cccs1	0.532
Cc1cc(NCc2csc(-c3ccco3)n2)ccc1C(N)=O	20.3
CCS(=O)(=O)c1ccc(NCc2csc(C(C)C)n2)cc1	8.73

SMILES	cytotoxicity at 10 µM [%]
CNC(=O)C(C)CN(C)C(=O)Nc1ccc(Cl)cc1-n1cccc1 (stereo not drawn)	16.9
CCCN1CCCCC1C(=O)Nc1ccc(-c2nnc[nH]2)cc1 (stereo not drawn)	4.64
Cc1ccc(CNC(=O)N(Cc2ccccc2F)C2CC2)cn1	0.0194
CN(CCc1ccccn1)C(=O)C(c1cccnc1)N1CCOCC1 (stereo not drawn)	2.03
COc1ccc(-n2cc(CCO)cn2)cc1C(N)=O	5.97
CCC[C@H]1CN(S(=O)(=O)c2c(C)noc2C)C[C@@H]1N	-0.288
Cc1ccccc1C1(O)CCN(C(=O)CCc2cn3ccccc3n2)C1 (stereo not drawn)	-3.18
CC(NC(=O)c1cc2n(n1)CCCN(C)C2)c1cn2ccsc2n1 (stereo not drawn)	-2.51
CS(=O)(=O)NCC1(O)CCCN(C(=O)CCn2cc(Cl)cn2)CC1 (stereo not drawn)	-144
N[C@H]1CN(S(=O)(=O)Cc2ccccc2)C[C@@H]1C1CC1	-133
CO[C@H]1CN(Cc2cc(Cn3cncn3)c(C)cc2C)CC[C@H]1N	-7.29
Cc1nc(O)cc(CN2C[C@H](NS(=O)(=O)N(C)C)[C@@H](C3CC3)C2)n1	-5.01
Cc1ccc(C(CNC(=O)c2cc(CC(C)C)nn2C)N(C)C)cc1 (stereo not drawn)	-3.34
Cc1cc(CNc2ccc(-c3nc(C4CC4)no3)cn2)no1	2.55
Cc1nn(C)c(C)c1CCC(=O)N1CC(c2cccnc2)C1	-4.84
CCC(C)N(CC)C(=O)c1ccc2[nH]nnc2c1 (stereo not drawn)	10.5
COc1cccc(OC2CN(C(=O)c3ccoc3C)C2)c1	9.21
COCCCN(C)c1nc(-c2ccncc2)nc2c1CCN(C(C)=O)C2	-1.16
Cc1noc(C(C)C)c1C(=O)NCc1ccc2c(c1)OCCO2	3.24
CN(Cc1cccc(C(N)=O)c1)Cc1nc2c(cnn2C)c(=O)[nH]1	-2.97
CCn1nc2c(cc1=O)CN(Cc1nc(C)c(C)o1)CC2	-3.59

SMILES	cytotoxicity at 10 µM [%]
CCc1nnc(CN2CCCC2Cn2cc(C)cn2)o1 (stereo not drawn)	-6.64
O=C(NCC1CCCOC1)c1ccc(-c2ccccc2)[nH]c1=O (stereo not drawn)	-12.2
Cc1nn(C)c(Cl)c1C1CCCN1C(=O)c1ccoc1C (stereo not drawn)	-8.18
Cc1nc(CN2CCN(C(=O)NC(C)Cn3ccnc3)CC2)cs1 (stereo not drawn)	-5.28
Cc1ccc(C(=O)NCc2ccnc(N(C)C)c2)c(C)c1	-11.1
CC(C)(C)c1nc(CN2CCOC(Cn3cccn3)C2)no1 (stereo not drawn)	-18.5
CNC(=O)N1CCC(NC(=O)c2cnn(C)c2)CC1	-1.35
Cc1ccc(NC(=O)N(C)Cc2cnn(C)c2)c(C)c1	-10.7
CCS(=O)(=O)c1ccccc1N1CCC(NC(=O)NC2CCCC2)CC1	-16
CCOC(=O)CSc1nnc(C(N)CC(C)C)o1 (stereo not drawn)	-8.32
CC(NCc1ccc(C(N)=O)cc1)c1ccc(Cl)c(Cl)c1 (stereo not drawn)	8.8
Cc1cccc(-c2c[nH]c(C3CCCN3)n2)c1 (stereo not drawn)	-11.4
Cc1nc(CN2Cc3nccn3CC(CN3CCCC3)C2)cs1 (stereo not drawn)	2.43
C[C@@H]1CN(CCc2ccccc2)C[C@]12CCN(CC(=O)N(C)C)C2=O	-4.19
O=C(CC1CC1)N[C@@H]1CN(c2ncccn2)C[C@@H]2CCCO[C@@H]21	9.87
CN1CCN(C(=O)NC2CCCC2)Cc2cccnc21	-0.123
CN1CCN(C(=O)c2n[nH]c3c2CN(C2CCOCC2)CC3)CC1	3.41
O=c1occ(CN2CCCCCC2)c(O)c1CN1CCOCC1	-8.2
CCn1cc(-n2cc3nc(N4CCCC4)[nH]cc-3c2=O)cn1	2.77
Cc1ccc(NC(=O)N2C[C@@H]3CC[C@H]2CN(Cc2cscn2)C3)cc1	-7.47
